Test results: the EternaBench riboswitch data

System: MS2 coat protein
Experiment: apparent Kd, MS2 coat protein; higher = weaker binding; RNA-MaP array; FMN 200 µM where present
Summary of the method: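 On Illumina sequencing-chip clusters, designs were transcribed by stalled E. coli RNA polymerase and titrated with SNAP-549-labelled MS2 coat protein (0.7 or 1.5 nM, doubling to 3 µM), without and then with constant ligand, in 100 mM Tris-HCl pH 7.5, 80 mM KCl, 4 mM MgCl2, BSA, DTT, yeast tRNA and Tween-20. Apparent Kd is the median of filtered per-cluster curve fits to green signal normalised to red-channel RNA signal and control-cluster median Fmax.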

[1] = designed as: OFF switch for flavin mononucleotide, no ligand
[2] = ligand present: flavin mononucleotide, designed as: OFF switch for flavin mononucleotide
[3] = designed as: ON switch for flavin mononucleotide, no ligand
[4] = ligand present: flavin mononucleotide, designed as: ON switch for flavin mononucleotide

## AUGAGGUCAGGAUAUGCAUGGCGGGACUUGCGUCGUGGCGUGCAGAAGGGACAUGAGGAUCACCCAUGUGGACC
[1]
  apparent Kd: 36.4 nM
[2]
  apparent Kd: 39.5 nM

## GGGCUGUCAGGAUAUGCUUCGGCUUCGGAAAUGAAGUUGAAGUAGAAGGGACAUGAGGAUCACCCAUGUGGCCC
[1]
  apparent Kd: 28.9 nM
[2]
  apparent Kd: 35 nM

## AUUUAAUUUAGCGAGAUCACAUGAGGAUCACCCAUGUAUAUAUAGGAUAUCAGCUCGUUUAGAGCUGAGAAGGAUAUAUACCGC
[1]
  apparent Kd: 89.8 nM
[2]
  apparent Kd: 147 nM

## GUGGCUAGUGCAGGAUAUCGGCGCGUGUAGUGUCGAGAAGGGCACAUGAGGAUCACCCAUGUGAUCAAUCACUGCUAAGGCCGC
[1]
  apparent Kd: 5.12 nM
[2]
  apparent Kd: 5.38 nM

## AAGAGGUCAGGAUAUACGGAGAGAGGGAGUUGGUGAGGGUAACAUGAGGAUCACCCAUGUAGAAGGGACUAAGA
[1]
  apparent Kd: 22.4 nM
[2]
  apparent Kd: 24.7 nM

## UGAUAGCACAGAGGAUAUGCGUUGUGUUCUCUCUACAUGAGGAUCACCCAUGUAGAAGGCUGUGCUAUCUAAGUCGGAAACGAU
[1]
  apparent Kd: 8.81 nM
[2]
  apparent Kd: 36.9 nM

## UCUAAGCGAAUCAAGAUGGAUAGAACAUGAGGAUCACCCAUGUAGGAUAUGCUACACAAAGUGUAGCAGAAGGACAAGCUUAGA
[1]
  apparent Kd: 25.9 nM
[2]
  apparent Kd: 36.2 nM

## AUGAUUAUACAAGGAUAUCAAUUGUAUACAAGUCUUACAUGAGGAUCACCCAUGUUAAAUUUUUUUGAGAAGGUGUGUUGUCAG
[3]
  apparent Kd: 35.6 nM
[4]
  apparent Kd: 30.6 nM

## GAUACGUCAGGAUAUCUGAUGUCUAACUUCGGUUAGACAUCAGAGAAGGGACAUGAGGAUCACCCAUGUAUCAG
[1]
  apparent Kd: 50.4 nM
[2]
  apparent Kd: 61.1 nM

## AGCUAGUCAGGAUAUACAAACAUGUCAAAAGACGUGAGGGAACAUGAGGAUCACCCAUGUAGAAGGGACUAGCA
[1]
  apparent Kd: 53.6 nM
[2]
  apparent Kd: 195 nM

## CGUCUAUGCAAGAAGGCAUGAAACAUGAGGAUCACCCAUGUCAAAGACAUGAGGAUAUUGCAUAGACGAAAAGUGCGAAAGCAC
[4]
  apparent Kd: 3.32 nM

## CCGCGCGCGCGAGGAUAUCUAUAUCCAACAUGAGGAUCACCCAUGUUGAGGAUCACCCAUGUAAAGGAGAAGGCGCGCGCGCGG
[3]
  apparent Kd: 44.8 nM
[4]
  apparent Kd: 15.8 nM

## UGGUGUGAAUAGGAUAUGAACUCUGCCAGGAUAUCAGAAGGGUUUACAUGAGGAUCACCCAUGUCAUCCACUGC
[1]
  apparent Kd: 18.8 nM
[2]
  apparent Kd: 18.9 nM

## AUGGUGGUAGGAUAUACAACUACUUGAUCGCGUUUCAUGGAACAUGAGGAUCACCCAUGUAGAAGGGCCCGAGG
[1]
  apparent Kd: 794 nM
[2]
  apparent Kd: 552 nM

## GUGAGGUAAGGAUAUAGGAGAAAAGAUAAGGUAUGAGAGUUCUAGAAGGUACAUGAGGAUCACCCAUGUUAGGG
[1]
  apparent Kd: 224 nM
[2]
  apparent Kd: 193 nM

## UAGUAUAAGGGCAUUAAACAUGAGGAUCACCCAUGUACGAUAGAGGAUAUGCAUUUCAGUUUAGAGUAGAAGGUUAGAGAAUUG
[1]
  apparent Kd: 39.5 nM
[2]
  apparent Kd: 41.6 nM

## AGAUGGUAUAUAGGAUAUCAUGUGCAAACAUGAGGAUCACCCAUGUAGGAACGUCAGUUCAAUAAUGAGAAGGAUAUACCAUCU
[3]
  apparent Kd: 33.4 nM
[4]
  apparent Kd: 11.9 nM

## UGAUAGGACAGAGGAUAUACGGAUAGGAUCUACUAUCAAACAAGUCCUACAUGAGGAUCACCCAUGUAGAAGGCUGUCCUAUCU
[1]
  apparent Kd: 16.1 nM
[2]
  apparent Kd: 22.2 nM

## UCCGCUCGAGGAUAUACAUGAGGAUCACCCAUGUUUCCCUGUUGUUUGGCCUCAGGAUGUAGAAGGCGACGCUA
[1]
  apparent Kd: 18.3 nM
[2]
  apparent Kd: 23.6 nM

## CUAGUACAUGAGGAUCACCCAUGUCAGGAUAUUGGAUAUGCCUUGGAAAACAUGUUUACAAGAAGGGACUAUAG
[1]
  apparent Kd: 19.1 nM
[2]
  apparent Kd: 19.6 nM

## UGGUACAUCGGAGGAUAUCAUGUAGAUACAUGAGGAUCACCCAUGUCGUACGAGAGUACGGAGAUUGAGAAGGCCGAUGUACCU
[3]
  apparent Kd: 30.7 nM
[4]
  apparent Kd: 16.4 nM

## AUCAUGCUCAAGAAGGACAUGAGGAUCACCCAUGUAGGAUAUUGGGCGGUCACCUCUAGCUUGUGUGUAUCUGAAUACUCCAGG
[3]
  apparent Kd: 21.1 nM
[4]
  apparent Kd: 7.17 nM

## AGUCGGAGCAGAGGAUAUUACAUGAGGAUCACCCAUGUGGAAAAACCAAGCUGGAAACAGCAAUGUAAGAAGGCUGCUCCGACA
[1]
  apparent Kd: 497 nM
[2]
  apparent Kd: 879 nM

## ACAAAUGGAGGAUAUACAUGAGGAUCACCCAUGUAUAUCCUACAUAUGUGAUAAUCAUGUAGAAGGCCAUUUGA
[1]
  apparent Kd: 12.3 nM
[2]
  apparent Kd: 11 nM

## UCCUUGUCCUGAGGAUAUCCGCGGUGACCAAAAGGAGAAGGCAGGACAUGAGGAUCACCCAUGUACCCAGAAAACGUGCAGAGU
[1]
  apparent Kd: 30.1 nM
[2]
  apparent Kd: 197 nM

## AGGCAGCUACAUGAGGAUCACCCAUGUCUGUUUGGAUCUUCCAGAAGGCACGUAAAAUCGGUGGGUGAGGAUAUGGUAGGUCCC
[3]
  apparent Kd: 30.9 nM
[4]
  apparent Kd: 9.91 nM

## GUAGUUGUGUGGUUGAGGAUAGGGCAGGAUAUACAUGAGGAUCACCCAUGUGAAGCGGGAAGGAGGUAGAAGGGCCAACGUCAU
[1]
  apparent Kd: 13.7 nM
[2]
  apparent Kd: 10.9 nM

## AGUACGUCAGGAUAUCUGAUGUCUAACUUCGGUUAGACAUCAGAGAAGGGACAUGAGGAUCACCCAUGUACAAA
[1]
  apparent Kd: 41.8 nM
[2]
  apparent Kd: 36.9 nM

## AUCAACUCGUCAGGAUAUACGUCACUGCGUCAGCAGUGUGGUAAGAUCACAUGAGGAUCACCCAUGUAGAAGGGACGAGCUGAU
[1]
  apparent Kd: 12.5 nM
[2]
  apparent Kd: 269 nM

## GCAGACUUGCUGAAGGUGUUCCACAUGAGGAUCACCCAUGUCAAGGAUAUAACGCGUCCGGCCCGUUAGAAGGUGACAGUUUGC
[1]
  apparent Kd: 368 nM
[2]
  apparent Kd: 229 nM

## GGGAUAGGAGGAUAUGUUCUAGCUCACAUGAGGAUCACCCAUGUGGUGUCCGUUGGUAGCGCAGAAGGCUUACCUA
[1]
  apparent Kd: 792 nM
[2]
  apparent Kd: 662 nM

## GGACGUCAGAUUAACAUGAGGAUCACCCAUGUCUUUUGACAUGAGGAUAUCGAUCCUAAUUGGAUCGAGAAGGCAUGGACGUCC
[3]
  apparent Kd: 1180 nM
[4]
  apparent Kd: 96.8 nM

## AAAAGGUGAGGAUAUUCGGCGCCGGGAAGGUUGGUGCGGAUGAAGAAGGCACAUGAGGAUCACCCAUGUAAUAA
[1]
  apparent Kd: 63 nM
[2]
  apparent Kd: 49.1 nM

## AAUGAUUGAUUCCACUUAUACAUGAGGAUCACCCAUGUUAUCGAGGAUAUGCAUUAGAGUGUUUAGCAGAAGGCGAUGUAAUUG
[1]
  apparent Kd: 7.82 nM
[2]
  apparent Kd: 25 nM

## CGGUGACAUGAGGAUCACCCAUGUUAGGAUAUACAAAAGCUCGCUCAAGGGCGGCGAAGUAGAAGGAGCGUGCC
[1]
  apparent Kd: 21.7 nM
[2]
  apparent Kd: 29.7 nM

## AACAUGAGGAUCACCCAUGUACGCUGUAAUUACUCGCGUUGGCAGGAUAUGGGUUGGCUUCCGUCCCAGAAGGGUCAAGAUAAA
[3]
  apparent Kd: 253 nM
[4]
  apparent Kd: 105 nM

## CCAGCCGUUCAAGGAUAUGACAUGAGGAUCACCCAUGUGAAGUCGAACAUUGAUGCACACCUUAGUCAGAAGGUGGAUGGGUCU
[1]
  apparent Kd: 30.9 nM
[2]
  apparent Kd: 96.5 nM
